# In PubChem BioAssay AID504525 (Broad Institute, 2011):
# Calls of active or inactive are those of the source.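 The calls were made as follows: active = fitted dose curve showing toxicity with half-maximal concentration at most ten times the top tested dose; inconclusive = flat curve with 30 to 70% toxicity, or poor fit; inactive = the rest.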
# Assay: cytotoxicity in NIH-3T3 mammalian cells, dose response, cytotoxicity control for antifungal drug resistance project, cell-based, fluconazole, powder samples, set 7 (AID 504525)
# Conditions: NIH-3T3 viability with fluconazole, Alamar Blue, 48 h; series mostly up to 26 µM
# Method in brief: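 Assay system: NIH 3T3 fibroblast cells, Alamar Blue viability. Amount: 6,000 cells per well. Buffer or medium: Optimem growth medium with 2.5% fetal bovine serum. Probe or stimulus: fluconazole co-treatment at 8 µg/mL final. Compound: dose series up to 26 µM. Times: 48 h compound exposure at 37 °C. Measured by: Alamar Blue fluorescence, Ex 544/Em 590 nm.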
row,SMILES,outcome
1,O=C(Cn1c2ccccc2c2nc3n(c(=O)c21)CCS3)N1CC=CC1,inactive
2,O=C(O)Cn1c2ccccc2c2nc3n(c(=O)c21)CCS3,inactive
3,CC1(O)CN(C(=O)Cn2c3ccccc3c3nc4n(c(=O)c32)CCS4)C1,inactive
4,COC(=O)Cn1nc(C2CCCCC2)c2ccccc21,inactive
5,COC(=O)Cn1nc(-c2cccc(OC)c2)c2ccccc21,inactive
6,O=C(Cn1c2ccccc2c2nc3n(c(=O)c21)CCS3)N1CCC(F)(F)C1,inactive
7,COC(=O)n1nc(-c2ccccc2)c2ccccc21,inactive
8,c1ccc(-c2nn(Cc3nnco3)c3ccccc23)cc1,inactive
9,COC(=O)Cn1nc(-c2cccc(C)c2)c2ccccc21,inactive
10,COC(=O)Cn1nc(-c2cccc(F)c2)c2ccccc21,inactive
11,O=C(Cn1c2ccc(F)cc2c2nc3n(c(=O)c21)CCS3)N1CCC(F)(F)C1,inactive
12,O=C(O)Cn1c2ccc(F)cc2c2nc3n(c(=O)c21)CCS3,inactive
13,COC(=O)Cn1nc(-c2ccccc2)c2cccnc21,inactive
14,COC(=O)Cn1nc(-c2cscn2)c2ccccc21,inactive
15,O=C(Cn1c2ccc(F)cc2c2nc3n(c(=O)c21)CCS3)N1CC=CC1,inactive
16,O=C(Cn1c2ccc(F)cc2c2nc3n(c(=O)c21)CCS3)N1CCC(F)(F)CC1,inactive
17,COC(=O)Cn1nc(-c2cccnc2)c2ccccc21,inactive
18,O=C(Cn1c2ccccc2c2nc3n(c(=O)c21)CCS3)N1CCC(F)(F)CC1,inactive
19,CCc1nn(CC(=O)OC)c2ccccc12,inactive
20,COC(=O)Cn1nc(C(C)(C)C)c2ccccc21,inactive
21,CN1CCN(C(=O)Cn2c3ccccc3c3nc4n(c(=O)c32)CCS4)CC1,inactive
22,COC(=O)Cn1nc(-c2cnco2)c2ccccc21,inactive
23,CC1CCN(CCn2c3ccccc3c3nc4n(c(=O)c32)CCS4)CC1,inactive
24,COC(=O)Cn1nc(C2CC2)c2ccccc21,inactive
25,COC(=O)Cn1c2ccc(F)cc2c2nc3n(c(=O)c21)CCS3,inactive
